An excerpt weighted towards active compounds, which were near 4.6% of everything screened.
GPR7 antag: antagonists of human GPR7 (neuropeptides B/W receptor 1); inhibition, % at 4.4 µM; GPR7-expressing cells, fluorescence antagonist assay; P48145; AID 1861; hit rate 1.1% among 290,000; in the data active = inhibition above about 16%, passing the limit was not always enough;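 note: cells stimulated with the agonist NPW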
OX1R antag-1: human HCRTR1 antagonism | O43613 | CHO/OX1R cells, Fluo-8 calcium fluorescence, orexin A | inhibition, % at 5 µM | hit rate 0.43% among 330,000;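 active = inhibition above its plate's threshold, mean inhibition of all tested compounds on the plate plus 3 SD, cut at about 37% in these data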
CHO parental Ca: counter-screen: ATP calcium response change in parental CHO cells; parental CHO-K1, ATP-induced calcium, Fluo-8 fluorescence; inhibition, % at 5.6 µM; hit rate 0.63% among 330,000; AID 463079;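 active = inhibition above that plate's mean sample inhibition plus 3 SD, cut at about 26% in these data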
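Test system: untransfected parental CHO cell line. Compound: one dose, 5.6 µM nominal. Detection: intracellular calcium via Fluo-8 no-wash fluorescent dye. Measure: % inhibition. Benchmarks: ATP-challenged DMSO wells low, unchallenged DMSO wells high.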
OX1R antag-2: OX1R (human) antagonism. hit rate 1.8% among 330,000. AID 485270. OX1R-expressing cells, FRET antagonist read-out. inhibition, % at 6.6 µM; in the data active = inhibition mostly above about 38%, no sharp cut-off; inactive = mostly below about 40%
TAAR1 antag: human TAAR1 antagonism; hit rate 1.5% among 360,000; CHO RD-HGA16 TAAR1, Fluo-8 calcium fluorescence, antagonist; AID 624466; Q96RJ0; inhibition, % at 3 µM;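 active = inhibition above a per-plate cutoff, the mean inhibition of test compounds on that plate plus 3 SD, cut at about 49% in these data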
Target sequence (Q96RJ0 whole entry, looked up): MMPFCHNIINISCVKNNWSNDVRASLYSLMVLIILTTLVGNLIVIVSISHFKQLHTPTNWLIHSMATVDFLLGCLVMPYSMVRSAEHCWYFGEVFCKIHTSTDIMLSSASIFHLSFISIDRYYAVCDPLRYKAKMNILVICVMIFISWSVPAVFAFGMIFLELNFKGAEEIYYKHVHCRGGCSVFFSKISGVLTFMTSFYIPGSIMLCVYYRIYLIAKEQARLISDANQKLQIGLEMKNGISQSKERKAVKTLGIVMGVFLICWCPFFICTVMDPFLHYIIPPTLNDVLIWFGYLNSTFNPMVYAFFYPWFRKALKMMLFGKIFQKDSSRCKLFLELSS
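Material: RD-HGA16 CHO cells with stable hTAAR1 and Gα16; Dosing: single nominal final test compound concentration of 3 µM; Schedule: seeding 17-24 h prior, 75-min 37 °C, 30-min RT dye loading; Detection: kinetic Fluo-8 calcium fluorescence measurement; Measure: % inhibition from peak post-agonist over basal fluorescence ratio; Benchmarks: vehicle and agonist controls.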
TAAR1 ag: agonists of human TAAR1. CHO RD-HGA16 TAAR1, Fluo-8 calcium fluorescence; vehicle wells 0%, saturating PEA agonist 100%. activation, % at 3 µM. hit rate 0.99% among 360,000;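 active = activation above the mean activation of all test compounds in the run plus 3 SD, cut at about 38% in these data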
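Signal – calcium-sensitive Fluo-8 signal, excitation 470-495, emission 515-575 nm · System – RD-HGA16 (CHO) cells co-expressing Gα16 and hTAAR1 · Incubation – 17-24 h seeding, 75 min 37 °C dye, 30 min RT · Compound dosing – 3 µM single concentration · Repeats – no replicates (n 1)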
GPR7 antag cf: human GPR7 antagonism, confirmation assay | shares compounds with GPR7 antag | GPR7-expressing cells, calcium fluorescence antagonist mode | inhibition, % at 4.4 µM | hit rate 52% among 2,400; in the data active = inhibition above about 24%;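 note: stimulated with the GPR7 agonist NPW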
MCHR1 antagonist: MCHR1 (human) antagonism in GPR7 counter-screen. inhibition, % at 4.4 µM. hit rate 62% among 2,400. AID 2148. MCHR1-expressing cells, fluorescence antagonist assay. shares compounds with GPR7 antag; in the data active = inhibition above about 22%
Each line names hits and unclear results; the compound was inactive in the other large screens (follow-up assays come after a bar, where shown).

COc1ccc(NC(=O)COC(=O)C2CCN(S(=O)(=O)c3cccs3)CC2)cc1OC	none (no result: GPR7 antag)
O=C1N[C@@H](Cc2ccccc2)COC(=O)[C@H](Cc2ccc(F)cc2)C/C=C\C[C@H]1CC(=O)N(CCO)Cc1ccccc1	none (no result: GPR7 antag)
O=C(Nc1cccc(S(=O)(=O)N2CCCCC2)c1)c1ccc2c(=O)n3c(nc2c1)CCCCC3	GPR7 antag 28, TAAR1 antag 61 | GPR7 antag cf inactive | MCHR1 antagonist 77
c1ccc(COc2ccc(Nc3ncnc4nc[nH]c34)cc2)cc1	GPR7 antag 34, TAAR1 antag 56 | GPR7 antag cf inactive | MCHR1 antagonist 23
C[C@H]1CN([C@@H](C)CO)S(=O)(=O)c2ccc(-c3ccncc3)cc2O[C@H]1CN(C)C(=O)c1cccc(F)c1	none (no result: GPR7 antag, OX1R antag-1, CHO parental Ca, OX1R antag-2)
CCOCCCn1c(SC(C(=O)Nc2cc(C)ccc2C)c2ccccc2)nnc1-c1ccc(Cl)cc1 (stereo not drawn)	none
CNC(=S)N/N=C/c1cn(Cc2c(F)cccc2Cl)c2ccccc12	GPR7 antag 30.3 | GPR7 antag cf 44.7 | MCHR1 antagonist 29.8
O=C1Nc2cc(Cl)c(Cl)cc2N(O)N1c1ccc(Cl)c(Cl)c1	none
Cc1[nH]c2ccc(C(=O)OCCN(C)C)cc2c1C	none
COc1cccc(OCc2cc(C(=O)NCc3cnc4ccccn34)no2)c1	GPR7 antag 30 | GPR7 antag cf 33 | MCHR1 antagonist 48
Cc1ccc(S(=O)(=O)Oc2ccc(/C=C3\C(=N)N4N=C(S(C)(=O)=O)SC4=NC3=O)cc2)cc1	GPR7 antag 30 | GPR7 antag cf inactive | MCHR1 antagonist inactive
OCc1ccccc1N=c1ssnc1Cl	GPR7 antag 31 (no result: TAAR1 antag, TAAR1 ag) | GPR7 antag cf inactive | MCHR1 antagonist inactive
CCOc1ccc(/C=C/C(=O)Nc2ccccc2C(F)(F)F)cc1	none
O=C(NCCCl)Nc1ncn[nH]1	none (no result: GPR7 antag, OX1R antag-1, CHO parental Ca, OX1R antag-2)
O=C(CN1C(=O)c2ccccc2C1=O)NC1CCC(O)CC1 (stereo not drawn)	none (no result: GPR7 antag)
COc1cccc(NC(=O)N2CCN(c3cccc(C)c3C)CC2)c1	none
CSCCCNC(=S)N1CCN(c2ccc(C(C)=O)cc2)CC1	GPR7 antag 26.2 | GPR7 antag cf 28.1 | MCHR1 antagonist 31.5
CC(=O)c1ccc(S(=O)(=O)N2CCN(c3ccccc3F)CC2)cc1	GPR7 antag 25 | GPR7 antag cf 25 | MCHR1 antagonist 23
CCCCCCCC1CC(CSc2ncn[nH]2)OC1=O (stereo not drawn)	GPR7 antag 21 | GPR7 antag cf 38 | MCHR1 antagonist 38
S=C(NCCc1cccc(Cl)c1)NCc1ccccc1	GPR7 antag 23 (no result: OX1R antag-1, CHO parental Ca, OX1R antag-2, TAAR1 antag, TAAR1 ag) | GPR7 antag cf inactive | MCHR1 antagonist inactive
Cc1nc(NC(=O)CSc2cc(C)c3ccccc3n2)c(Cl)cc1Cl	none
Cn1c(CNC(=O)c2ccc3c(c2)OCO3)nnc1SCC(=O)Nc1ccccc1F	none
O=C(Nc1ccc(-n2ccc(C(F)(F)F)n2)cc1)Nc1cccc(Cl)c1	GPR7 antag 21, OX1R antag-1 57 | GPR7 antag cf 42 | MCHR1 antagonist 71
N#CC(c1nc2ccccc2nc1OCCO)S(=O)(=O)c1ccccc1 (stereo not drawn)	none
COc1ccc(CCC(=O)NCCOc2ccc(Cl)cc2)cc1	none
CC(C)(C)NC(=O)c1oc2ccccc2c1COc1ccccc1	GPR7 antag 26.4 | GPR7 antag cf inactive | MCHR1 antagonist 34.6
CCC(C)N(C(=O)COC(=O)C1CCN(S(=O)(=O)c2ccc(C)c(C)c2)CC1)C1CCS(=O)(=O)C1 (stereo not drawn)	none (no result: GPR7 antag)
O=C(/C=C/c1cccc(F)c1)c1ccc(N2CCOCC2)cc1	none
CN(C)S(=O)(=O)N(CC(=O)N1CCC(Cc2ccccc2)CC1)c1ccccc1	none
O=C(CSc1ncnc2scc(-c3ccccc3)c12)N1CCN(c2ccccc2F)CC1	GPR7 antag 27 | GPR7 antag cf 25 | MCHR1 antagonist 34
S=C(NCc1ccccc1Cl)NC1CCCC1	GPR7 antag 21 | GPR7 antag cf inactive | MCHR1 antagonist inactive

Screens (PubChem BioAssay)
